# Screens: PubChem BioAssay, several laboratories
# Only some compounds are listed: those with a hit (about 3.8% of all), similar ones and a draw of the others.
# CSC inhib – cancer stem cell viability inhibitors, primary screen, luminescence; inhibition, % at 7.5 µM; actives 1.1% (n = 300,000); cancer stem cell-like cells viability; AID 2717, 2010; in the data active = inhibition above about 75%; tested in HMLE shEcad cells
# MC4R barr agon – MC4R agonists recruiting beta-arrestin, primary screen, cell-based, luminescence, agonist arm of biased-ligand search; Melanocortin receptor 4 (Homo sapiens), P32245; U2OS MC4R beta-arrestin complementation; percent of melanotan II response, DMSO zero; activation, % at 8.9 µM; actives 0.98% (n = 360,000); AID 540308, 2011;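 active = activation above a per-plate cutoff, the mean activation of sample wells on that plate plus 3 SD, cut at about 8% in these data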
# Beta cell apopt – inhibitors of cytokine-induced beta cell apoptosis, primary screen, luminescence. AID 435005, 2010. actives 0.8% (n = 300,000). INS-1E cytokine-induced death, ATP luminescence, 48 h; percent of positive-control rescue, neutral wells zero. protection from apoptosis, % (test concentration not listed);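 active = Every replicate reaches about 75%, or at least half do and their mean reaches it too, limit read from the data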;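 note: higher means more ATP so stronger rescue from cytokine killing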
# MC4R antagonist – MC4R antagonists of cAMP signaling, primary screen, cell-based, TR-FRET, antagonist arm of biased-ligand search. MC4R-expressing cells, MTII-stimulated cAMP, LANCE TR-FRET. inhibition, % at 6.5 µM. actives 0.48% (n = 360,000). AID 540295, 2011;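 active = inhibition above its plate's cutoff, the mean of tested wells on that plate plus 3 SD, cut at about 29% in these data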
#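 Material: U2OS-MC4R stable cell line | Reagent: Melanotan II challenge after compound preincubation | Doses: One concentration, 6.5 µM nominal | Incubation: 30-min compound preincubation, 1-h Melanotan II challenge, 1-h detection, room temperature | Signal: TR-FRET cAMP assay | Replicates: One well per compound, no replicates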
# TMEM16A inh – TMEM16A chloride channel inhibitors, primary screen, cell-based, HTS; HEK293 TMEM16A/YFP iodide influx fluorescence, ionomycin; normalized B-score (activity score, 25-100; higher = stronger inhibition) at 10 µM; Anoctamin-1 (Mus musculus), Q8BHY3; actives 1.2% (n = 310,000);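 active = ratio plate-corrected score three or more library SD toward inhibition, starting fluorescence score within five deviations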;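 note: score derived from kinetic fluorescence span divided by baseline fluorescence per well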
# Target sequence (Q8BHY3 whole entry, looked up): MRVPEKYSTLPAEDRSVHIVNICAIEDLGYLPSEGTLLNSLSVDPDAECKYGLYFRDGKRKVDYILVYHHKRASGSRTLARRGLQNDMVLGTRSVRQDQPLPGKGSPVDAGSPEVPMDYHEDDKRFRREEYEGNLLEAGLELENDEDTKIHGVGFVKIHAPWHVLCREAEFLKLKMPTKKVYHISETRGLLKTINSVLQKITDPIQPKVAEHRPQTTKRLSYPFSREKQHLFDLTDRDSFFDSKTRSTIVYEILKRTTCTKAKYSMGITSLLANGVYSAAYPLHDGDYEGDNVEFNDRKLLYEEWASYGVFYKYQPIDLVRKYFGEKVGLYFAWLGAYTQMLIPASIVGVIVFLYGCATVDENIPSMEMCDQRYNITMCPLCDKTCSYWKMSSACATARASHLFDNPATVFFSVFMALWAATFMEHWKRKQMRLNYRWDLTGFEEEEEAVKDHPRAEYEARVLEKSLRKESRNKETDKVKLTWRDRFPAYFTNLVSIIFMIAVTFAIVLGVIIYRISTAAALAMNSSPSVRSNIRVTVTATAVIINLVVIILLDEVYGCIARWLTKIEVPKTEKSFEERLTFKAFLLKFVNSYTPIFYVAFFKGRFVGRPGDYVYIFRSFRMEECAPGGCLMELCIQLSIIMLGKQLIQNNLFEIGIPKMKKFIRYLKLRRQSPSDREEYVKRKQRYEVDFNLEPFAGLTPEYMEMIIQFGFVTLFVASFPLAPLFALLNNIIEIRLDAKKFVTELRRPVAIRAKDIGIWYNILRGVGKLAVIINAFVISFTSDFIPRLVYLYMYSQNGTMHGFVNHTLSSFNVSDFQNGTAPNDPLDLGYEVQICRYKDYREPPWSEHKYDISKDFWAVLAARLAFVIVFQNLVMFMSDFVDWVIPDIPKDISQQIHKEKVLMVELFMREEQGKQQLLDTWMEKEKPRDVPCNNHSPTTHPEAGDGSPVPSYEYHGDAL
# ANO1 activ – TMEM16A chloride channel activators or potentiators, primary screen, cell-based, HTS; HEK293 TMEM16A/YFP-H148Q/I152L, iodide quench fluorescence; stronger effect = lower value; B-score at 10 µM; actives 0.3% (n = 340,000); AID 623877, 2012;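 active = fluorescence-ratio B-score plate-corrected deviation score at least 3 library SD below zero, with starting fluorescence score within 5 deviations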;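 note: channel opened by trigger with iodide after compound preincubation; score built on the fluorescence ratio of max minus min over baseline; more negative score means more quench and so TMEM16A activation or potentiation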
# MC4R barr ag – MC4R beta-arrestin agonists, retest, confirmation, cell-based, luminescence, U2OS; shares compounds with MC4R barr agon; U2OS MC4R beta-arrestin recruitment; scaled DMSO 0%, Melanotan II 100%; activation, % at 8.9 µM; actives 31% (n = 2,400);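 active = mean activation across replicates above the hit cutoff set in the earlier primary screen, cut at about 8% in these data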
# MOR-DOR barr ag – agonists of MOR-DOR heterodimerization, counter-screen for MC4R biased agonist project, cell-based, luminescence | activation, % at 9.2 µM | AID 602194, 2012 | U2OS PathHunter beta-arrestin, beta-gal luminescence; percent of deltorphin B response, DMSO zero | shares compounds with MC4R barr agon | actives 5.8% (n = 2,400);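 active = mean activation across replicates exceeds the hit threshold derived in the earlier primary screen, cut at about 18% in these data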
# Numbers stand for hits; n = inactive; x = no result shown.
SMILES,CSC inhib,MC4R barr agon,Beta cell apopt,MC4R antagonist,TMEM16A inh,ANO1 activ,MC4R barr ag,MOR-DOR barr ag
Cc1cc(C)cc(OCC(O)CN2CCC(CN3C(=O)c4cccc5cccc(c45)C3=O)CC2)c1 (centres undefined),n,31,78,n,n,n,33,n
CN(C)CCCN(C(=O)c1ccc2c(c1)CCCC2)c1nc2ccc(F)cc2s1,x,n,n,n,n,n,x,x
C[C@@H]1CN([C@H](C)CO)C(=O)c2cc(Br)cnc2O[C@@H]1CN(C)C(=O)CC1CC1,x,n,x,n,x,x,x,x
Cc1ccc(CNC(=S)Nc2ccc(C)c([N+](=O)[O-])c2)cc1,x,13.0,n,n,n,n,n,n
C=CCc1ccccc1OCCSc1nc2ccc([N+](=O)[O-])cc2s1,n,n,n,n,n,n,x,x
COc1ccc(C2C(=O)c3ccccc3C2=Nc2ccc(Br)cc2)cc1 (centres undefined),n,26,n,n,n,n,11,n
O=C1c2cccc3cccc(c23)C(=O)N1CC1CCN(CC(O)COc2ccc3ccccc3c2)CC1 (centres undefined),103,55,n,n,n,n,22,n
CC(O)CNc1nc2c(c(=O)n(C)c(=O)n2C)n1Cc1cccc(C(F)(F)F)c1 (centres undefined),n,n,n,n,n,n,x,x
COc1ccc(-c2nn(C)c(=O)c3ccccc23)cc1NC(=O)COc1ccc(C)cc1,n,21.4,n,n,n,n,n,n
CCCOC(=O)c1cccc(Nc2nc(-c3cccnc3)nc3ccccc23)c1,n,26.2,n,n,n,n,16.9,n
Nc1nc(CCl)nc(N(c2ccccc2)c2ccccc2)n1,n,18.4,n,n,n,n,13.2,31.4
O=c1c2ccccc2nc(/C=C/c2ccc(O)cc2)n1CCc1ccccc1,n,15,n,n,n,n,n,n
C=CC[C@@H](CC(=O)N[C@H](CO)Cc1ccccc1)C(=O)N[C@H](COC(=O)[C@@H](CC=C)Cc1ccc(F)cc1)Cc1ccccc1,n,n,n,n,x,n,x,x
CCC(=O)Nc1cc(-c2nn(C)c(=O)c3ccccc23)ccc1OC,x,n,n,n,n,n,x,x
Cc1cc(NC(=O)c2cccs2)n(-c2nc3ccccc3[nH]2)n1,n,12.4,n,n,n,n,n,n
COc1cc2cnc(-c3cccnc3)cc2cc1OC,n,n,n,n,x,n,x,x
Fc1cccc(Nc2nc(-c3ccncc3)nc3ccccc23)c1,n,11.9,n,n,n,n,n,n
COc1ccccc1C(=O)N1c2ccccc2Sc2ccccc21,n,n,n,n,n,n,x,x
CC(C)C(=O)Nc1nc(-c2ccccc2)ns1,n,n,n,n,n,n,x,x
Cc1ccc(NC(=O)Cn2c(O)c(N=NC(=O)c3cc4ccccc4cc3O)c3ccccc32)cc1,98.5,12.3,102.5,n,n,n,n,41.1
O=C(NCCOc1ccccc1Cl)C(=O)NCCOc1ccccc1Cl,n,n,n,n,n,n,x,x
c1ccc(-c2nc(-c3ccncc3)no2)cc1,n,n,n,n,n,n,x,x
COc1cc2c(-c3ccccc3O)nc3c(c(C)nn3-c3ccccc3)c2cc1OC,n,11,n,n,n,n,n,20
CSc1ncccc1C(=O)OCc1ccc([N+](=O)[O-])cc1,x,12,n,n,n,n,n,n
CCCC(=O)Oc1ccccc1C1SCc2cc(C)c(C)cc2CS1,n,16,n,n,n,n,n,n
SMILES,CSC inhib,MC4R barr agon,Beta cell apopt,MC4R antagonist,TMEM16A inh,ANO1 activ,MC4R barr ag,MOR-DOR barr ag
CC(C)Oc1ccc(C(CCNCc2ccc(O)cc2)c2ccccc2)cc1 (centres undefined),n,12,n,n,n,n,24,24
S=c1[nH]nc(-c2ccccc2)n1/N=C/c1ccc(-c2ccccc2Cl)o1,102,12,n,n,n,n,n,n
Cc1ccc(NC(=O)COc2ccccc2C(N)=O)cc1S(=O)(=O)N1CCCCCC1,x,n,x,n,x,n,x,x
CCc1nc(N)c(C#N)c(-c2ccco2)c1C,n,n,n,n,n,n,x,x
COc1ccc(-c2cnc3c(NC=O)cc(-c4cc(OC)c(OC)c(OC)c4)cn23)cc1OC,x,29.5,x,n,x,x,13.4,n
CCCCN1C(=O)C(CC(=O)NCc2ccco2)CC(C(=O)N(CC)CC)=C1C (centres undefined),x,n,x,n,x,x,x,x
CCC(=O)N1CCN(c2ccc(NC(=O)c3ccccc3)cc2)CC1,n,n,n,n,n,n,x,x
COc1ccc(-c2cnc3c(NC=O)cc(-c4ccoc4)cn23)cc1OC,x,15.5,x,n,x,x,9.3,n
Cc1cc(C)n2c(SCC(=O)Nc3cccc(S(N)(=O)=O)c3)nnc2n1,n,n,n,n,x,n,x,x
CC(C)NC(=O)C1(C)CCCN1Cc1csc2ccccc12 (centres undefined),x,n,x,n,x,x,x,x
CCN(CC)CCNC(=O)c1ccc(NC(=O)c2cn(-c3ccc(F)cc3)nc2-c2cccc(OC)c2)cc1,n,n,n,n,n,n,x,x
CCCCC[C@@H]1C=C(C(=O)O)[C@H](c2ccc3c(c2)OCO3)N1S(=O)(=O)c1ccc(C)cc1,x,n,x,n,x,x,x,x
OCCN1CCN(c2nc(-c3ccccc3)nc3c2oc2ccccc23)CC1,n,22.9,n,n,n,n,15.3,n
COc1ccc(Nc2nc(-c3ccncc3)nc3ccccc23)cc1,n,18.8,n,n,n,n,n,n
CCCC(=O)c1ccc(N2CCN(C(=O)c3ccc(Br)cc3)CC2)c(F)c1,n,n,n,n,n,n,x,x
CC1(NC(=O)CSc2nnc(-c3c[nH]c4ccccc34)n2C2CC2)CCS(=O)(=O)C1 (centres undefined),n,n,n,n,x,n,x,x
NC(c1csc(Nc2ccc(C(=O)c3ccccc3)cc2)n1)C1CCCCC1 (centres undefined),x,11,x,n,x,x,23,25
OC(c1cc(F)cc(Cl)c1)c1ncc(-c2ccc(Cl)cc2)[nH]1 (centres undefined),x,9.8,x,n,x,x,n,n
Cc1ccc(NC(=O)c2nc[nH]c2C(=O)Nc2ccccc2F)cc1,x,16,x,n,x,x,n,n
CCN1/C(=C/c2ccc3cc(C)ccc3[n+]2CC)Sc2cc(C)c(C)cc21,x,28.6,x,n,x,n,78.5,n
CN(CC(=O)Nc1ccc(F)c(F)c1F)C(=O)c1nn(Cc2ccccc2)c(=O)c2ccccc12,n,n,n,n,x,n,x,x
